# Compound activity as filed in PubChem BioAssay.
# Most compounds without a hit are left out; they make up all but 2% or so of the library.
# HIF activator: HIF pathway transcriptional activators, primary screen, cell-based, U2OS HRE-luciferase, luminescence; U2OS HRE-luciferase reporter; normalized: DMSO 0%, desferrioxamine 100%; activation, % at 7.5 µM (by protocol); 0.32% of 300,000 active; AID 1910, 2009;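 active = mean activation of at least 10% of the iron chelator positive control signal, with at least half of replicates also reaching 10%; inconclusive = mean and replicate majority disagree about reaching 10%; inactive = mean and most replicates under 10%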
# ARNT TACC3 PPI: disruptors of ARNT/TACC3 protein interaction, primary screen, biochemical, AlphaScreen, single concentration; Transforming acidic coiled-coil-containing protein 3 (Homo sapiens), Q9Y6A5; AlphaScreen His-ARNT PAS-B/GST-TACC3 binding, luminescence; TACC3 fragment carries E629A point mutation; inhibition, % at 9.99 µM; 0.66% of 390,000 active;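 active = mean inhibition of replicates at least 50% and at least half of replicates each reaching 50%; inconclusive = half or more replicates reach 50% but mean below 50%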;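 note: 0% = complete ARNT plus TACC3 wells and 100% = ARNT alone without TACC3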
# T cruzi inh: inhibitors of intracellular T. cruzi growth, primary screen, luminescence, NIH3T3 host cells | T. cruzi beta-gal in NIH3T3, 90 h | inhibition, % (no concentration beside the values) | 1.4% of 300,000 active | AID 1885, 2009;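 active = mean inhibition across valid replicates above about 55%, limit read from the data; inconclusive = mean below that limit but half or more replicates reach it; inactive = mean below it, under half of replicates reach it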;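 note: signal also drops with host cell toxicity which is not excluded here; 0% = plate median of DMSO wells and 100% = zero luminescence signal; higher percent means less beta-gal luminescence so fewer parasites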
#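 System – NIH/3T3 host cells with β-galactosidase reporter T. cruzi · Doses – single 50 nL compound addition per well in DMSO · Reagent – 5000 T. cruzi trypomastigotes/well · Medium – Low-serum DMEM with 2% FBS · Timing – ≥90 h infection period, 3 h prior cell attachment · Evaluation – parasite load inhibition, % · Technique – GalScreen luminescence, 60 min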
# AI-2 QS modul: Vibrio harveyi AI-2 quorum sensing modulators, primary screen, JMH597 strain, luminescence/OD600 ratio. AID 2094, 2009. activity change, % at 7.5 µM. 0.4% of 300,000 active. Vibrio harveyi JMH597 AI-2 luminescence/OD600 ratio, 9 h; stronger effect = lower value; strain lacks LuxN and CqsS sensors; 0 = neutral-control median; in the data active = activity change below about -75%, passing the limit was not always enough; inconclusive = no clear call, values can overlap the other calls;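 note: luminescence divided by OD600 gain over 9 h not by final OD600 alone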
# * = called active by the depositor; ? = inconclusive; . = not tested or not shown.
SMILES,HIF activator,ARNT TACC3 PPI,T cruzi inh,AI-2 QS modul
CCOC(=O)c1c(NC(=O)Cc2ccccc2)sc2c1CCN(C)C2,0.3,-1.0,55.4*,-4.4
O=C(Nc1nc2c(s1)CN(Cc1ccccc1)CC2)c1cccc(S(=O)(=O)N2CCc3ccccc32)c1,-0.2,-8.1,30.1,14.9
O=[N+]([O-])c1ccc(/C=N/Nc2ccc3ccccc3c2)o1,0.8,2.1,39.1,33.3
O=C(Nc1ccc(F)cc1)N[C@@H]1CC[C@H](CCNS(=O)(=O)c2cccc(Cl)c2)O[C@H]1CO,.,-0.3,.,.
Cc1csc(NC(=O)CSc2ccccc2F)n1,2.9,-12.6,-6.6,11.4
COc1ccc(C)cc1N=Nc1ccc(O)c2ncccc12,4.3,10.8,?,33.1
CCC(=O)Nc1ccc(C(=O)OCc2ccccc2Cl)cc1,1.2,-10.3,60.7*,2.7
O=C(COC(=O)c1ccc([N+](=O)[O-])o1)NC1CCCCC1,.,30.0,.,.
Cc1noc(C)c1NC(=O)N(C)C[C@H]1Oc2ccc(NC(=O)Cc3cn(C)c4ccccc34)cc2C(=O)N([C@H](C)CO)C[C@H]1C,.,2.2,.,.
Cc1cc(N2CCN(C)CC2)nc2ccc(NC(=S)N3CCCCC3)cc12,1.8,10.8,52.7,42.3
C[C@@H](NC(=O)C[C@H]1CC[C@H](NC(=O)Nc2ccc3c(c2)OCO3)[C@H](CO)O1)c1ccccc1,.,-13.0,.,.
CC(=O)OC[C@H]1O[C@@H](Sc2cccc3cccnc23)[C@H](OC(C)=O)[C@@H](OC(C)=O)[C@H]1OC(C)=O,0.4,63.5*,-26.6,9.6
Cc1cc(C)cc(Nc2nc3ccccc3c(=O)[nH]2)c1,0.0,.,19.7,19.6
CC(C)NC(=O)Nc1ccc2c(c1)C(=O)N([C@@H](C)CO)C[C@H](C)[C@@H](CN(C)C(=O)Nc1ccc(F)cc1)O2,.,-10.0,.,.
CCOC(=O)/C(C)=C1\NC(C)(C)Cc2ccccc21,-0.5,-2.4,62.5*,15.8
C[C@H]1CN([C@@H](C)CO)C(=O)c2cc(NC(=O)C3CC3)ccc2O[C@H]1CN(C)Cc1ccc(C(F)(F)F)cc1,.,-16.5,.,.
O=C(Nc1ccncc1)c1ccc(-c2ccccc2)cc1,4.7,-3.0,57.7*,15.4
Cc1ccc(OCc2nc(-c3ccccn3)no2)cc1,1.8,6.2,-2.8,?
CC(=O)NCCC(=O)Nc1cc(S(=O)(=O)N2CCCCC2)ccc1N1CCN(C)CC1,-0.2,6.8,75.8*,-0.2
Cn1nnnc1N=N/C(=N/Nc1ccccc1)c1ccccc1,181.9*,17.6,27.3,-11.3
COc1ccc(NC(=O)CCC(=O)N(Cc2ccc(OC)c(OC)c2)c2nccs2)cc1,170.2*,-2.9,-5.2,12.3
CCOC(=O)c1[nH]cnc1N=Nc1c(O)ccc2ccccc12,37.8*,6.5,17.2,20.7
C[C@H]1CN([C@@H](C)CO)C(=O)CCCn2cc(nn2)CO[C@H]1CN(C)Cc1ccc(O)cc1,.,-4.6,.,.
O=C(CCCOc1ccc(Cl)cc1Cl)N/N=C/c1ccccc1O,11.3*,-1.0,-0.4,-9.0
CC1CCN(S(=O)(=O)c2ccc(Cl)cc2)CC1,-0.4,-4.9,7.9,5.7
SMILES,HIF activator,ARNT TACC3 PPI,T cruzi inh,AI-2 QS modul
Clc1ccccc1COc1ccc(/C=N/n2cnnc2)cc1,-0.3,.,20.1,13.0
Cc1ccc(SCc2ccc(C(=O)Nc3cccc([N+](=O)[O-])c3C)cc2)cc1,-0.3,-3.0,59.5*,26.6
NC(=S)N/N=C/c1ccc(-c2ccc(Cl)c(Cl)c2)o1,0.5,-2.7,59.6*,-38.6
C[C@@H]1CN([C@H](C)CO)C(=O)c2cccc(NS(=O)(=O)c3ccccc3)c2O[C@@H]1CN(C)S(=O)(=O)c1ccc(F)cc1,.,3.8,.,.
OC[C@@H]1[C@H](c2ccc(Br)cc2)[C@H]2CNCCCCN12,.,6.6,.,.
COc1cc(CNC(C)c2ccccc2)cc(Br)c1OCc1ccc(F)cc1 (stereo not given),-1.5,25.3,55.1*,8.8
CNC(=S)N1N=C(c2ccc(Br)cc2)CC1c1ccc(Br)cc1 (stereo not given),-0.2,-0.3,77.7*,52.6
CC(C)Nc1nc(NC(C)C)nc(N(C)N)n1,-0.5,59.2*,0.9,17.3
